Measured values: ChEMBL document CHEMBL3414485, “Development of cyclic NGR peptides with thioether linkage: structure and dynamics determining deamidation and bioactivity” (J Med Chem, 2015)
The source made the active and inactive calls. No cut-off for these calls is given here. Where a SMILES comes first, the peptide text is derived from it. Bridges are numbered along the chain shown (N, C = ends).

Tests used:
[1] = molecular target: T1, Integrin alpha-V/beta-3 (Homo sapiens) (UniProt P05106+P06756); test: Binding affinity to integrin alphav beta3 receptor assessed as receptor-mediated cell adhesion in human A2058 cells at 10 nM to 1 uM and measured every 20 seconds for 25 hrs at 10 kHz by xCELLigence SP system based method
Method in brief: (§1)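 A2058 human melanoma cells grown in RPMI 1640 with 10% FCS, 2 mM L-glutamine and penicillin/streptomycin at 37 °C, 5% CO2. Electrodes coated 20 min at 4 °C with peptide (10-fold dilutions in 0.1% gelatin/PBS), dried 5 min. Background read 30 min, then 10^4 cells/well added. Impedance recorded every 20 s for 25 h at 10 kHz, in triplicate. ΔCI at 5, 10 and 25 h, normalized to gelatin-only control (100%).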

[2] = Chemical stability 0.2M NH4OAc at pH 5.0 at 1 mg/ml at room temperature assessed as ratio of Asn-containing cyclic peptides after 48 hrs by HPLC method; type: physicochemical; conditions: 0.2 M NH4OAc buffer, read-out: Stability
Method in brief: (§2)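 Peptide at 1.0 mg/mL (~2 mM). Buffer runs at room temperature: 0.2 M NH4OAc pH 5.0, PBS pH 7.4 or 0.1 M Tris pH 8.1. Medium runs at 37 °C in DMEM GlutaMAX-I with 10% FCS and gentamicin 160 μg/mL. Sampled at 24 and 48 h by analytical RP-HPLC. Asn/isoAsp/Asp ratio taken from peak AUC, species identified by MS and Asp reference peptides.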

[3] = Chemical stability 0.2M NH4OAc at pH 5.0 at 1 mg/ml at room temperature assessed as ratio of Asn-containing cyclic peptides after 24 hrs by HPLC method; type: physicochemical; conditions: 0.2 M NH4OAc buffer, read-out: Stability; method in brief: as §2
[4] = Chemical stability 0.1M Tris buffer at pH 8.1 at 1 mg/ml at room temperature assessed as ratio of Asn-containing cyclic peptides after 24 hrs by HPLC method; type: physicochemical; conditions: read-out: Stability; method in brief: as §2
[5] = Chemical stability DMEM cell culture medium at pH 7.3 at 1 mg/ml at 37 degC assessed as ratio of Asn-containing cyclic peptides after 24 hrs by HPLC method; type: physicochemical; conditions: read-out: Stability; method in brief: as §2
[6] = Chemical stability PBS buffer at pH 7.4 at 1 mg/ml at room temperature assessed as ratio of Asn-containing cyclic peptides after 48 hrs by HPLC method; type: physicochemical; conditions: read-out: Stability; method in brief: as §2
[7] = Chemical stability 0.1M Tris buffer at pH 8.1 at 1 mg/ml at room temperature assessed as ratio of Asn-containing cyclic peptides after 48 hrs by HPLC method; type: physicochemical; conditions: read-out: Stability; method in brief: as §2
[8] = Chemical stability PBS buffer at pH 7.4 at 1 mg/ml at room temperature assessed as ratio of Asn-containing cyclic peptides after 24 hrs by HPLC method; type: physicochemical; conditions: read-out: Stability; method in brief: as §2
[9] = molecular target: T1, Integrin alpha-V/beta-3 (Homo sapiens); test: Binding affinity to integrin alphav beta3 receptor assessed as receptor-mediated cell adhesion in human A2058 cells at 10 nM to 100 nM and measured every 20 seconds for 5 to 25 hrs at 10 kHz by xCELLigence SP system based method; method in brief: as §1
[10] = Chemical stability DMEM cell culture medium at pH 7.3 at 1 mg/ml at 37 degC assessed as ratio of Asn-containing cyclic peptides after 48 hrs by HPLC method; type: physicochemical; conditions: read-out: Stability; method in brief: as §2
[11] = molecular target: T1, Integrin alpha-V/beta-3 (Homo sapiens); test: Binding affinity to integrin alphav beta3 receptor assessed as receptor-mediated cell adhesion in human A2058 cells at 1 uM and measured every 20 seconds for 5 to 25 hrs at 10 kHz by xCELLigence SP system based method; method in brief: as §1
[12] = molecular target: T1, Integrin alpha-V/beta-3 (Homo sapiens); test: Binding affinity to integrin alphav beta3 receptor assessed as receptor-mediated cell adhesion in human A2058 cells at 10 nM to 1 uM and measured every 20 seconds for >5 hrs at 10 kHz by xCELLigence SP system based method; method in brief: as §1
[13] = molecular target: T1, Integrin alpha-V/beta-3 (Homo sapiens); test: Binding affinity to integrin alphav beta3 receptor assessed as receptor-mediated cell adhesion in human A2058 cells at 100 nM and measured every 20 seconds for 25 hrs at 10 kHz by xCELLigence SP system based method; method in brief: as §1

Activity [1]	remaining at 48 h, 1 mg/ml [2] [%]	remaining at 24 h, 1 mg/ml [3] [%]	remaining at 24 h, 1 mg/ml [4] [%]	remaining at 24 h, 1 mg/ml [5] [%]	remaining at 48 h, 1 mg/ml [6] [%]	remaining at 48 h, 1 mg/ml [7] [%]	remaining at 24 h, 1 mg/ml [8] [%]	Activity [9]	remaining at 48 h, 1 mg/ml [10] [%]	Activity [11]	Activity [12]	Activity [13]	SMILES
Active	99	100	86	0	89	73	94	–	–	–	–	–	N=C(N)NCCC[C@@H]1NC(=O)CNC(=O)[C@H](CC(N)=O)NC(=O)CCSC[C@@H](C(N)=O)NC1=O
–	100	–	85	46	93	71	96	Active	0	–	–	–	CC(=O)N[C@H]1CSSC[C@@H](C(N)=O)NC(=O)[C@H](CCCNC(=N)N)NC(=O)CNC(=O)[C@H](CC(N)=O)NC1=O (Ac-CNGRC-NH2; disulfide 1-5)
–	100	–	–	92	100	100	–	Active	54	inactive	–	–	N=C(N)NCCC[C@@H]1NC(=O)CNC(=O)[C@H](CC(N)=O)NC(=O)[C@H](CCCCN)NC(=O)CC[C@@H](C(N)=O)NC1=O (KNGRE-NH2; lactam N-5)
inactive	96	100	66	0	44	43	64	–	–	–	–	–	N=C(N)NCCC[C@@H]1NC(=O)CNC(=O)[C@H](CC(N)=O)NC(=O)CSCCC(C(N)=O)NC1=O (single isomer, unassigned)
inactive	90	100	36	0	43	15	58	–	–	–	–	–	N=C(N)NCCC[C@@H]1NC(=O)CNC(=O)[C@H](CC(N)=O)NC(=O)[C@H](CCCCN)NC(=O)CSC[C@@H](C(N)=O)NC1=O ({CH2CO}-KNGRC-NH2; thioether N-5)
–	67	85	19	0	15	13	36	–	–	–	Active	Active	N=C(N)NCCC[C@@H]1NC(=O)CNC(=O)[C@H](CC(N)=O)NC(=O)CSC[C@@H](C(N)=O)NC1=O ({CH2CO}-NGRC-NH2; thioether N-4)
inactive	98	100	67	–	75	47	86	–	–	–	–	–	N=C(N)NCCC[C@@H]1NC(=O)CNC(=O)[C@H](CC(N)=O)NC(=O)[C@@H]2CCCN2C(=O)CSC[C@@H](C(N)=O)NC1=O ({CH2CO}-PNGRC-NH2; thioether N-5)
